Results published in ChEMBL document CHEMBL2429803, “Animal toxicity of hairpin pyrrole-imidazole polyamides varies with the turn unit” (J Med Chem, 2013).
Activity calls are given as the source filed them.

Tests used:
[1] = test system: Mus musculus; test: Acute toxicity in C57BL/6J mouse assessed as weight loss at 10 mg/kg, sc after 9 days; format: organism-based; parameters: dose 10 mg/kg, route subcutaneous; settings: in vivo, 216 h
Summary of the method: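 Male C57BL/6J mice, 8 weeks old, were acclimated 3 days and then given a single sc injection of 1, 3 or 10 mg/kg in 25% DMSO/saline vehicle (up to 200 μL), n = 4 per group. Weight, behaviour and appearance were monitored daily for 9 days before sacrifice. The humane end point was visible duress or weight loss over 15% of the original.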

[2] = Metabolic stability in mouse liver microsomes after 1 hr by LC/MS/MS analysis; format: ADME, Microsome; settings: read-out: Stability
Summary of the method: (§1)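 Compound incubated at 37 °C for 60 min with 1 mg/mL human or mouse liver microsomes in 100 mM KH2PO4, 3 mM MgCl2, pH 7.4, with 2 mM NADPH or without it. Stopped with ice-cold methanol, then precipitate removed. Analyzed by LC/MS/MS as % remaining versus time zero. Duplicates.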

[3] = test system: Mus musculus; test: Acute toxicity in C57BL/6J mouse assessed as lesions in lungs at 1 to 10 mg/kg, sc after 9 days; format: organism-based; parameters: dose 1-10 mg/kg, route subcutaneous; settings: in vivo, 216 h
Summary of the method: (§2)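 Male C57BL/6J mice, 8 weeks old, received a single sc dose (1, 3 or 10 mg/kg in 25% DMSO/saline, n = 4 per group) and were sacrificed after 9 days. Two representative animals per group were fixed in 10% formalin. Cecum, duodenum, heart, ileum, kidney, liver, lung, pancreas, spleen and stomach were examined blind by a veterinary pathologist and lesions graded mild, moderate or severe.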

[4] = test system: Mus musculus; test: Toxicity in C57BL/6J mouse assessed as morbidity at 1 mg/kg, sc administered every 3 days for a cycle of 3 injections; format: organism-based; parameters: dose 1 mg/kg, route subcutaneous; settings: in vivo, 72 h
Summary of the method: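 Male C57BL/6J mice, 3 per group, given 1 mg/kg sc every 3 days. Weight recorded on injection days. Watched for signs of duress. Humane end point was visible duress or weight loss over 15% of starting body weight.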

[5] = test system: LNCaP; test: Induction in IGFBP3 level in human LNCAP cells after 72 hrs by RT-PCR analysis; format: functional, cell-based
Summary of the method: (§3)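 LNCaP cells, 50 000 per well, adhered 36–48 h, then treated with 1, 3 or 10 μM for 72 h. Total RNA extracted on columns and transcripts quantified by RT-qPCR.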

[6] = test system: Mus musculus; test: Toxicity in NSG immunocompromised mouse model xenografted with human LNCAP cells assessed as weight loss at 1 mg/kg, sc administered once every 3 days for a cycle of six injections; format: organism-based; parameters: dose 1 mg/kg, route subcutaneous; settings: in vivo, 72 h
Summary of the method: (§4)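 Male NSG mice engrafted in the left flank with 2.5 million LNCaP cells in 1:1 media/matrigel; dosing began at ~200 mm3 tumours (0.5 × L × W2). Compound or vehicle given sc in 20% DMSO/normal saline once every 3 d for six injections, n = 14 per group; weight and general health checked daily, sacrifice 2 days after final injection.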

[7] = test system: Mus musculus; test: Acute toxicity in C57BL/6J mouse assessed as lesions in pancreas at 1 to 10 mg/kg, sc after 9 days; format: organism-based; parameters: dose 1-10 mg/kg, route subcutaneous; settings: in vivo, 216 h; summary of the method: as §2
[8] = test system: Mus musculus; test: Acute toxicity in C57BL/6J mouse assessed as ALT level at 3 mg/kg, sc after 9 days; format: organism-based; parameters: dose 3 mg/kg, route subcutaneous; settings: in vivo, 216 h
Summary of the method: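 Male C57BL/6J mice, 8 weeks old, acclimated 3 days, then given a single sc injection of 1, 3 or 10 mg/kg in 25% DMSO/saline (4 per group). Weighed daily for 9 days, then sacrificed. Serum taken by retroorbital bleed and spun at 6000 rpm for 5 min. ALT, AST, total bilirubin, BUN and creatinine measured by an outside lab, blinded.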

[9] = test system: Mus musculus; test: Toxicity in NSG immunocompromised mouse model xenografted with human LNCAP cells assessed as distress at 1 mg/kg, sc administered once every 3 days for a cycle of six injections; format: organism-based; parameters: dose 1 mg/kg, route subcutaneous; settings: in vivo, 72 h; summary of the method: as §4
[10] = test system: Mus musculus; test: Acute toxicity in C57BL/6J mouse at 1 to 10 mg/kg, sc after 9 days; format: organism-based; parameters: dose 1-10 mg/kg, route subcutaneous; settings: in vivo, 216 h
Summary of the method: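 Single sc injection in male 8-week-old C57BL/6J mice (1, 3 or 10 mg/kg in 25% DMSO/saline; n = 4 per group), followed for 9 days with daily weighing, then sacrifice. Toxicity was assessed by blinded histopathology of two mice per group and by blinded serum ALT, AST, total bilirubin, BUN and creatinine from retroorbital blood of all mice.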

[11] = test system: Mus musculus; test: Toxicity in C57BL/6J mouse assessed as weight loss at 1 mg/kg, sc administered every 3 days for a cycle of 3 injections; format: organism-based; parameters: dose 1 mg/kg, route subcutaneous; settings: in vivo, 72 h
Summary of the method: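 8-week-old male C57BL/6J mice, acclimated 3 days, groups of three, dosed sc in 25% DMSO/saline vehicle once every 3 days, sacrificed 2 days after the last injection. Body weight recorded on injection days and at end point; humane end point set at visible duress or >15% loss of original body weight.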

[12] = Metabolic stability in mouse liver microsomes after 1 hr by LC/MS/MS analysis in presence of NADPH; format: ADME, Microsome; settings: read-out: Stability; summary of the method: as §1
[13] = test system: LNCaP; test: Genotoxicity in human LNCAP cells assessed as DNA strand breaks at 10 uM after 48 hrs by comet assay; format: toxicity, cell-based
Summary of the method: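 LNCaP cells, 100 000 per well, adhered 36–48 h, then treated 48 h at 10 μM (5 μM doxorubicin for 4 h as control). Alkaline comet assay imaged at 10× by confocal microscopy. More than 100 comets scored per condition. Damage reported as % DNA in tail.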

[14] = test system: LNCaP; test: Reduction in cellular RPB1 level in human LNCAP cells at 10 uM after 72 hrs by ELISA; format: functional, cell-based
Summary of the method: (§5)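 LNCaP cells treated 72 h at 10 μM. DMSO vehicle and 1 μM doxorubicin for 24 h served as controls. RPB1 measured with an RPB1-specific ELISA and total p53 with a pan-p53 ELISA. Biological triplicates.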

[15] = test system: LNCaP; test: Induction in GADD45A level in human LNCAP cells after 72 hrs by RT-PCR analysis; format: functional, cell-based; summary of the method: as §3
[16] = Metabolic stability in human liver microsomes after 1 hr by LC/MS/MS analysis in presence of NADPH; format: ADME, Microsome; settings: read-out: Stability; summary of the method: as §1
[17] = test system: LNCaP; test: Antitumor activity against human LNCAP cells xenografted in NSG immunocompromised mouse model assessed as tumor growth inhibition at 1 mg/kg, sc administered once every 3 days for a cycle of six injections measured 2 days post last injection relative to control; format: functional; settings: route subcutaneous
Summary of the method: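 Male NSG mice engrafted in the left flank with 2.5 million LNCaP cells in 1:1 media/matrigel. Treatment began at ~200 mm3 (0.5 × L × W2): 1 mg/kg sc in 20% DMSO/normal saline, or vehicle alone, every 3 days for six injections, 14 mice per group. Sacrificed 2 days after the last dose. Tumor weights compared with vehicle (T/C).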

[18] = test system: Mus musculus; test: Toxicity in C57BL/6J mouse assessed as total RBC count at 1 mg/kg, sc administered once every 3 days for a cycle of six injections measured 2 days post last injection; format: organism-based; parameters: dose 1 mg/kg, route subcutaneous; settings: in vivo, 48 h
Summary of the method: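 Five male C57BL/6J mice bled retroorbitally into K2EDTA tubes at baseline. After 1 week of recovery they were given 1 mg/kg sc in 20% DMSO/saline every 3 days for six injections, then bled again at the end point. Hematology (WBC, RBC, hemoglobin, neutrophils, lymphocytes) measured externally. Mean of five animals, ± std.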

[19] = test system: Mus musculus; test: Toxicity in C57BL/6J mouse assessed as total WBC count at 1 mg/kg, sc administered once every 3 days for a cycle of six injections measured 2 days post last injection; format: organism-based; parameters: dose 1 mg/kg, route subcutaneous; settings: in vivo, 48 h
Summary of the method: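 Male C57BL/6J mice, blood taken by retroorbital bleed before dosing; after 1 week recovery, sc injections once every 3 d in 20% DMSO:normal saline, six injections; bled again at end point (2 days after final injection). K2EDTA blood sent for hematology (WBC, RBC, hemoglobin, neutrophils, lymphocytes); n = 5, mean with std.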

[20] = test system: LNCaP; test: Induction in p21 level in human LNCAP cells after 72 hrs by RT-PCR analysis; format: functional, cell-based; summary of the method: as §3
[21] = test system: Mus musculus; test: Acute toxicity in C57BL/6J mouse assessed as lesions in heart at 1 to 10 mg/kg, sc after 9 days; format: organism-based; parameters: dose 1-10 mg/kg, route subcutaneous; settings: in vivo, 216 h; summary of the method: as §2
[22] = test system: LNCaP; test: Cytotoxicity against human LNCAP cells after 72 hrs by WST-1 assay; format: functional, cell-based
Summary of the method: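 LNCaP cells seeded at 5000–7500 per well and left to adhere 36–48 h. Compound added in fresh medium for 72 h. Metabolic activity read by WST-1 and IC50 derived from the dose–response. Biological triplicates.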

[23] = Metabolic stability in human liver microsomes after 1 hr by LC/MS/MS analysis; format: ADME, Microsome; settings: read-out: Stability; summary of the method: as §1
[24] = test system: Mus musculus; test: Acute toxicity in C57BL/6J mouse assessed as lesions in stomach at 1 to 10 mg/kg, sc after 9 days; format: organism-based; parameters: dose 1-10 mg/kg, route subcutaneous; settings: in vivo, 216 h; summary of the method: as §2
[25] = test system: Mus musculus; test: Acute toxicity in C57BL/6J mouse assessed as lesions in GI tract at 1 to 10 mg/kg, sc after 9 days; format: organism-based, Gastrointestinal tract; parameters: dose 1-10 mg/kg, route subcutaneous; settings: in vivo, 216 h; summary of the method: as §2
[26] = test system: LNCaP; test: Induction in cellular p53 level in human LNCAP cells at 10 uM after 72 hrs by ELISA; format: functional, cell-based; summary of the method: as §5
[27] = Drug uptake in nucleus of C57BL/6J mouse liver at 3 mg/kg, sc after 24 hrs by confocal microscopic analysis; format: ADME, organism-based; parameters: dose 3 mg/kg, route subcutaneous; settings: in vivo
Summary of the method: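 Male C57BL/6J mice, 2 per group, injected with 50 nmol (~3 mg/kg) of fluorescein-conjugated polyamide and sacrificed 24 h later. Liver fixed in 10% formalin for 48 h, cryoprotected in 15% then 30% sucrose, and frozen. Nuclear fluorescence assessed by confocal microscopy in 10 μm sections.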

Cn1cc2cc1C(=O)NCCCC(=O)Nc1cn(C)c(n1)C(=O)Nc1cc(n(C)c1)C(=O)Nc1cc(n(C)c1)C(=O)Nc1cc(n(C)c1)C(=O)NCC[C@@H](N)C(=O)Nc1cn(C)c(n1)C(=O)Nc1cc(n(C)c1)C(=O)Nc1cc(n(C)c1)C(=O)N2
Non-toxic: Activity [1]

CC(=O)N[C@H](CCNC(=O)c1cc(NC(=O)c2cc(NC(=O)c3cc(NC(=O)c4nccn4C)cn3C)cn2C)cn1C)C(=O)Nc1cn(C)c(C(=O)Nc2cc(C(=O)Nc3cc(C(=O)Nc4cc(C(=O)NCCCN(C)CCCNC(=O)c5cccc(C(=O)O)c5)n(C)c4)n(C)c3)n(C)c2)n1
2100 nM: IC50 [22]
> 90%: remaining at 1 h [2] | remaining at 1 h [12] | remaining at 1 h [16] | remaining at 1 h [23]
active: Activity [5] Dose-dependent effect | Activity [14] | Activity [15] Dose-dependent effect | Activity [20] Dose-dependent effect | Activity [22] Dose-dependent effect | Activity [26]
Non-toxic: Activity [3] | Activity [4] | Activity [6] | Activity [7] | Activity [9] | Activity [10] | Activity [11] | Activity [13] | Activity [18] | Activity [19] | Activity [21] | Activity [24] | Activity [25]
29 U/L: Activity [8]
52.4%: T/C [17]

CC(=O)N[C@@H](CNC(=O)c1cc(NC(=O)c2cc(NC(=O)c3cc(NC(=O)c4nccn4C)cn3C)cn2C)cn1C)CC(=O)Nc1cn(C)c(C(=O)Nc2cc(C(=O)Nc3cc(C(=O)Nc4cc(C(=O)NCCCN(C)CCCNC(=S)Nc5ccc(-c6c7ccc(=O)cc-7oc7cc(O)ccc67)c(C(=O)O)c5)n(C)c4)n(C)c3)n(C)c2)n1
Active: Drug uptake [27]
